Measured values: ChEMBL document CHEMBL5236592, “Induction of Ferroptosis in Glioblastoma and Ovarian Cancers by a New Pyrrole Tubulin Assembly Inhibitor” (J Med Chem, 2022)
Calls of active or inactive are those of the source.

Tests used:
U-87MG ATCC [1] = assay: Induction of ferroptosis-mediated antitumor activity against human U-87 MG cells xenografted in BALB/C nu/nu mouse assessed as increase in Fe2+ level in tumor at 25 mg/kg, ip administered every 2 days for 40 days; format: functional, organism-based; conditions: time 40.0 day
Summary of the method: (§1)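 U-87 MG or SKOV-3 sc xenografts (1 × 10^8 cells/mL) in female BALB/c nu/nu mice, 4 per group. Given 25 mg/kg ip in 100 μL every 2 days, or saline. Tumors harvested on day 40 and assayed for LPO, MDA, lactic acid, total glutathione (GSH + GSSG), ATP and Fe2+.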

SK-OV-3 [2] = assay: Induction of ferroptosis-mediated antitumor activity against human SK-OV-3 cells xenografted in BALB/C nu/nu mouse assessed as increase in lactic acid level in tumor at 25 mg/kg, ip administered every 2 days for 40 days by biochemical analysis; format: functional, organism-based; conditions: time 40.0 day; summary of the method: as §1
Mus musculus [3] = assay: Upregulation of Gclm mRNA expression in tumor of BALB/C nu/nu mouse xenografted with human SK-OV-3 cells at 25 mg/kg, ip administered every 2 days for 40 days by qPCR analysis; format: functional, organism-based; conditions: time 40.0 day
Summary of the method: (§2)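 Female BALB/c nu/nu mice bearing sc U-87 MG or SKOV-3 xenografts were dosed ip at 25 mg/kg (100 μL) every 2 days, or given saline, and tumors were taken at day 40. RNA was extracted from about 20 mg of tissue. qPCR ran 40 cycles (95 °C 15 min; 94 °C 20 s; 60 °C 34 s) on a 69-gene panel. Fold change was by 2^–ΔΔCt, with ≥1.5 counted as increased.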

Mus musculus [4] = assay: Upregulation of Clsd1 mRNA expression in tumor of BALB/C nu/nu mouse xenografted with human U-87 MG cells at 25 mg/kg, ip administered every 2 days for 40 days by qPCR analysis; format: functional, organism-based; conditions: time 40.0 day; summary of the method: as §2
SK-OV-3 [5] = assay: Induction of ferroptosis-mediated antitumor activity against human SK-OV-3 cells xenografted in BALB/C nu/nu mouse assessed as increase in […] level in tumor at 25 mg/kg, ip administered every 2 days for 40 days by biochemical analysis; format: functional, organism-based; conditions: time 40.0 day; summary of the method: as §1
U-87MG ATCC [6] = assay: Antitumor activity against human U-87 MG cells xenografted in BALB/C nu/nu mouse assessed as reduction in Ki67 expression in tumor at 25 mg/kg, ip administered every 2 days for 40 days by immunofluoresence staining based assay; format: functional, organism-based; conditions: time 40.0 day
Summary of the method: (§3)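 Female BALB/c nu/nu mice, 10 weeks old, 4 per group. Received subcutaneous U-87 MG or SKOV-3 cells (1 × 10^8 cells/mL, harvested in log phase). Dosed ip with 100 μL at 25 mg/kg every 2 days; controls got 100 μL saline on the same schedule. Sacrificed at 40 days; tumors weighed, volume = ab²/2. Tumor sections (6 μm, paraffin) stained by immunofluorescence for Ki67 or CD31 with Alexa Fluor 488 secondary.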

Mus musculus [7] = assay: Upregulation of Chac1 mRNA expression in tumor of BALB/C nu/nu mouse xenografted with human SK-OV-3 cells at 25 mg/kg, ip administered every 2 days for 40 days by qPCR analysis; format: functional, organism-based; conditions: time 40.0 day; summary of the method: as §2
Mus musculus [8] = assay: Upregulation of Cpx mRNA expression in tumor of BALB/C nu/nu mouse xenografted with human SK-OV-3 cells at 25 mg/kg, ip administered every 2 days for 40 days by qPCR analysis; format: functional, organism-based; conditions: time 40.0 day; summary of the method: as §2
OVCAR-3 = assay: Induction of apoptosis in human OVCAR-3 cells assessed as increase cleaved PARP expression at 5 to 10 nM incubated for 48 hrs by immunoblot analysis; format: functional, cell-based; conditions: dose 5-10 nM
Summary of the method: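 OVCAR-3 cells were grown in DMEM with 20% FBS and 0.01 μg/mL insulin. They were treated for 48 h at 0, 0.25, 2.5, 5 and 10 nM. Lysates were made in SDS–urea, sonicated and run on SDS-PAGE, then transferred to nitrocellulose. Blots were probed with anti-PARP (1:1000; full-length and cleaved) and anti-actin loading control (1:10,000), with HRP/ECL detection.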

Mus musculus [9] = assay: Upregulation of Ptgs2 mRNA expression in tumor of BALB/C nu/nu mouse xenografted with human U-87 MG cells at 25 mg/kg, ip administered every 2 days for 40 days by qPCR analysis; format: functional, organism-based; conditions: time 40.0 day
Summary of the method: (§4)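 Female BALB/c nu/nu mice, 10 weeks old, 4 per group. Inoculated s.c. with 1 × 10^8 cells/mL of log-phase U-87 MG or SKOV-3 cells. Dosed i.p. with 100 μL at 25 mg/kg every 2 days; controls got 100 μL saline. Tumors harvested on day 40. RNA extracted from about 20 mg of tissue. qPCR panel of 69 genes, 40 cycles (94 °C 20 s, 60 °C 34 s). Analysed by 2–ΔΔCt; fold ≥1.5 taken as increased.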

SK-OV-3 [10] = assay: Induction of ferroptosis-mediated antitumor activity against human SK-OV-3 cells xenografted in BALB/C nu/nu mouse assessed as reduction in total glutathione level in tumor at 25 mg/kg, ip administered every 2 days for 40 days by biochemical analysis; format: functional, organism-based; conditions: time 40.0 day; summary of the method: as §1
U-87MG ATCC [11] = assay: Antitumor activity against human U-87 MG cells xenografted in BALB/C nu/nu mouse assessed as reduction in CD31 expression in tumor at 25 mg/kg, ip administered every 2 days for 40 days by immunofluoresence staining based assay; format: functional, organism-based; conditions: time 40.0 day; summary of the method: as §3
Mus musculus [12] = assay: Upregulation of Nrf2 mRNA expression in tumor of BALB/C nu/nu mouse xenografted with human SK-OV-3 cells at 25 mg/kg, ip administered every 2 days for 40 days by qPCR analysis; format: functional, organism-based; conditions: time 40.0 day; summary of the method: as §4
U-87MG ATCC [13] = assay: Induction of ferroptosis-mediated antitumor activity against human U-87 MG cells xenografted in BALB/C nu/nu mouse assessed as reduction in GPX4 protein expression in tumor at 25 mg/kg, ip administered every 2 days for 40 days by immunofluoresence staining based assay; format: functional, organism-based; conditions: time 40.0 day
Summary of the method: (§5)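 Xenografts of U-87 MG or SKOV-3 (1 × 10^8 cells/mL, sc) in female BALB/c nu/nu mice, 4 per group. Treated ip at 25 mg/kg in 100 μL every 2 days versus saline, tumors collected at day 40. Paraffin sections (6 μm) were blocked at 37 °C for 30 min, then incubated with rabbit anti-GPX4 or anti-FTH1 and then Alexa Fluor 488 anti-rabbit, each for 45 min at 37 °C.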

Mus musculus [14] = assay: Upregulation of Gpx4 mRNA expression in tumor of BALB/C nu/nu mouse xenografted with human U-87 MG cells at 25 mg/kg, ip administered every 2 days for 40 days by qPCR analysis; format: functional, organism-based; conditions: time 40.0 day; summary of the method: as §4
Mus musculus [15] = assay: Upregulation of Alfm1 mRNA expression in tumor of BALB/C nu/nu mouse xenografted with human U-87 MG cells at 25 mg/kg, ip administered every 2 days for 40 days by qPCR analysis; format: functional, organism-based; conditions: time 40.0 day; summary of the method: as §2
SK-OV-3 [16] = assay: Antitumor activity against human SK-OV-3 cells xenografted in BALB/C nu/nu mouse assessed as reduction in tumor growth at 25 mg/kg, ip administered every 2 days for 40 days; format: functional, organism-based; conditions: time 40.0 day; summary of the method: as §3
U-87MG ATCC [17] = assay: Induction of ferroptosis-mediated antitumor activity against human U-87 MG cells xenografted in BALB/C nu/nu mouse assessed as reduction in FTH1 protein expression in tumor at 25 mg/kg, ip administered every 2 days for 40 days by immunofluoresence staining based assay; format: functional, organism-based; conditions: time 40.0 day; summary of the method: as §5

Measured: Activity

COc1cc(C(=O)c2cn(-c3ncccn3)cc2-c2ccco2)cc(OC)c1OC
active: all assays above
